Assay results: ChEMBL document CHEMBL4024775, “Quinazolinone-Based Anticancer Agents: Synthesis, Antiproliferative SAR, Antitubulin Activity, and Tubulin Co-crystal Structure” (J Med Chem, 2018)
The source made the active and inactive calls. No cut-off for these calls is given here.

Experiments:
DU-145 = assay: Antiproliferative activity against human DU145 cells after 96 hrs by WST-1 cell proliferation assay; type: functional; conditions: DU-145, 96 h
Method in brief: (§1)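 Cells kept in RPMI-1640 with 10% FBS, penicillin and streptomycin at 37 °C, 5% CO2. Seeded at 5000 cells/well and exposed to 10-9–10-4 M compound or vehicle for 96 h. Live cells were read by WST-1. Viability was taken as percent of mean control and used to derive GI50. Triplicate experiments, mean values.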

MDA-MB-231 [1] = assay: Antiproliferative activity against human MDA-MB-231 cells after 96 hrs by WST-1 cell proliferation assay; type: functional; conditions: MDA-MB-231, 96 h; method in brief: as §1
[2] = molecular target: T1, Steryl-sulfatase (Homo sapiens) (UniProt P08842); assay: Inhibition of STS in human JEG3 cells at 100 uM using [6,7-3H]E1S as substrate after 3 hrs by liquid scintillation spectrometry; type: cell-based
T1 sequence (whole entry): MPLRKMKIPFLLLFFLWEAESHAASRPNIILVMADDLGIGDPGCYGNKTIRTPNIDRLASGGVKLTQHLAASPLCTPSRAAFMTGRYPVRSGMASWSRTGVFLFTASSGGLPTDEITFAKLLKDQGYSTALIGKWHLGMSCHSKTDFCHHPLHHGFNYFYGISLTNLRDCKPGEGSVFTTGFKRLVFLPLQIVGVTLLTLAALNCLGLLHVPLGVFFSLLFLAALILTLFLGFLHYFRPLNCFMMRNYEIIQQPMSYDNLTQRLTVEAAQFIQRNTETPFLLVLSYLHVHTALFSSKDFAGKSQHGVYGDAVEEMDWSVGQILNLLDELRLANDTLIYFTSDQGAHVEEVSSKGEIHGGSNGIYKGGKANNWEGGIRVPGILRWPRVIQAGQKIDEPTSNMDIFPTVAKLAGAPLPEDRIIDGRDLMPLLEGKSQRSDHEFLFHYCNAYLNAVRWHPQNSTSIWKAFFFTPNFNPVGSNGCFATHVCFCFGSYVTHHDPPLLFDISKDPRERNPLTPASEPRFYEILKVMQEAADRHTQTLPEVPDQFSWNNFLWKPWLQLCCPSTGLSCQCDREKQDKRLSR
Method in brief: (§2)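 JEG-3 cells were lysed in RIPA buffer and protein measured by BCA. Lysate (50 µg protein) was incubated 3 h in PBS with [6,7-3H]E1S at 20 µM final (unlabeled E1S added), with or without inhibitor. [4-14C]E1 tracked procedural losses. E1 was separated by toluene partition and counted by scintillation. Activity taken as pmol E1/h/mg protein and expressed as percent inhibited.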

[3] = molecular target: T1, Steryl-sulfatase (Homo sapiens); assay: Inhibition of STS in human JEG3 cells at 10 uM using [6,7-3H]E1S as substrate after 3 hrs by liquid scintillation spectrometry; type: cell-based; method in brief: as §2
[4] = Inhibition of bovine brain tubulin polymerization preincubated for 15 mins followed by GTP addition measured after 20 mins by spectrophotometric analysis; set-up: species or system Bos taurus
Method in brief: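 Bovine brain tubulin 1.0 mg/mL (10 µM) was preincubated without GTP with varied compound concentrations for 15 min at 30 °C, then chilled and given GTP (0.4 mM final). After a 0 °C baseline, turbidity rise was followed for 20 min after a jump to 30 °C. IC50 is the concentration that halves the turbidity increase.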

Bos taurus = organism: Bos taurus; assay: Inhibition of [3H]colchicine binding to bovine brain tubulin at 5 uM after 10 mins by DEAE-cellulose filter method relative to control
Method in brief: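 Bovine brain tubulin 0.1 mg/mL (1.0 µM) with 5.0 µM [3H]colchicine and inhibitor at 5.0 µM, incubated 10 min at 37 °C. CA-4 served as comparator.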

RPMI-8226 [5] = assay: Antitumor activity against human RPMI8226 cell lines xenografted in NCr-nude mouse assessed as tumor growth inhibition at 40 mg/kg, po for 28 days measured on day 53; type: functional; conditions: RPMI-8226, po, read-out: TGI
Method in brief: (§3)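 Female NCr-nude mice, 4-6 weeks old. 6 x 10^6 tumor cells mixed with an equal volume of Matrigel were implanted subcutaneously in the left flank. At about 100 mm3, mice were randomized into 3 groups of 6. Oral vehicle or compound given for 28 days. Tumor weight estimated as (w2 x l)/2 and read at day 53, 18 days after dosing ended.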

RPMI-8226 [6] = assay: Antitumor activity against human RPMI8226 cell lines xenografted in NCr-nude mouse assessed as tumor growth inhibition at 20 mg/kg, po for 28 days measured on day 53; type: functional; conditions: RPMI-8226, po, read-out: TGI; method in brief: as §3
MDA-MB-231 [7] = assay: Antiproliferative activity against human MDA-MB-231 cells after 48 hrs by MTT assay; type: functional; conditions: MDA-MB-231, 48 h

COc1ccc(CN2Cc3cc(OC)c(OS(N)(=O)=O)cc3NC2=O)cc1
GI50 (DU-145): > 100 µM | GI50 (MDA-MB-231 [1]): > 100 µM | inhibition [2]: inactive

CCc1cc2c(cc1OS(N)(=O)=O)CCN(Cc1cc(Br)c(OC)c(OC)c1)C2
inhibition [2]: Active

COc1cc2c(cc1O)NC(=O)N(Cc1cc(OC)c(OC)c(OC)c1)C2
GI50 (DU-145): 8.4 µM | GI50 (MDA-MB-231 [1]): 9.3 µM

COc1cc2c(cc1OS(N)(=O)=O)CCN(Cc1cc(Br)c(OC)c(OC)c1)C2
inhibition [2]: 45%

COc1cc2c(cc1O)NC(=O)N(Cc1ccccc1)C2
GI50 (DU-145): > 100 µM | GI50 (MDA-MB-231 [1]): > 100 µM

COc1cc(CN2CCc3cc(O)ccc3C2)cc(OC)c1OC
inhibition [2]: Active

COc1cc2c(cc1OS(N)(=O)=O)NC(=O)N(Cc1ccccc1Cl)C2
GI50 (DU-145): 0.5 µM | inhibition [3]: Active | GI50 (MDA-MB-231 [1]): 0.2 µM | IC50 [4]: 5 µM | inhibition (Bos taurus): 43% | inhibition [2]: 70 to 80%

COc1cccc(CN2Cc3cc(OC)c(OS(N)(=O)=O)cc3NC2=O)c1
GI50 (DU-145): 33 µM | GI50 (MDA-MB-231 [1]): 34 µM

COc1cc2c(cc1OS(N)(=O)=O)NC(=O)N(Cc1cccc(Cl)c1)C2
GI50 (DU-145): 3.2 µM | inhibition [3]: Active | GI50 (MDA-MB-231 [1]): 2.2 µM | inhibition [2]: 70 to 80%

COc1cc2c(cc1O)NC(=O)N(Cc1cccc(Cl)c1)C2
GI50 (DU-145): 81 µM | GI50 (MDA-MB-231 [1]): > 100 µM

COc1cc2c(cc1O)NC(=O)N(Cc1ccccc1OC)C2
GI50 (DU-145): 2.2 µM | GI50 (MDA-MB-231 [1]): 5.7 µM

COc1cc2c(cc1O)NC(=O)N(Cc1ccccc1Cl)C2
GI50 (DU-145): 5.6 µM | GI50 (MDA-MB-231 [1]): 5 µM

COc1cc2c(cc1O)CCN(Cc1cc(Br)c(OC)c(OC)c1)C2
inhibition [2]: Active

COc1ccc(OC)c(CN2Cc3cc(OC)c(OS(N)(=O)=O)cc3NC2=O)c1
GI50 (DU-145): 0.05 µM | GI50 (MDA-MB-231 [1]): 0.05 µM | IC50 [4]: 2.5 µM | inhibition (Bos taurus): 61% | inhibition [2]: inactive

COc1ccccc1CN1Cc2cc(OC)c(OS(N)(=O)=O)cc2NC1=O
GI50 (DU-145): 0.3 µM | inhibition [3]: Active | inhibition in vivo at 40 mg/kg (RPMI-8226 [5]): 31% | GI50 (MDA-MB-231 [1]): 0.2 µM | IC50 [4]: 2.5 µM | inhibition in vivo at 20 mg/kg (RPMI-8226 [6]): 27% | inhibition (Bos taurus): 55% | inhibition [2]: 70 to 80%

COc1cc2c(cc1OS(N)(=O)=O)NC(=O)N(Cc1ccccc1)C2
GI50 (DU-145): > 100 µM | GI50 (MDA-MB-231 [1]): > 100 µM | inhibition [2]: inactive

COc1ccc(/C=C\c2cc(OC)c(OC)c(OC)c2)cc1O [COMBRETASTATIN A4]
GI50 (MDA-MB-231 [7]): 0.045 µM

COc1cc2c(cc1O)NC(=O)N(Cc1ccccc1F)C2
GI50 (DU-145): > 100 µM | GI50 (MDA-MB-231 [1]): > 100 µM

COc1cc2c(cc1O)NC(=O)N(Cc1ccccc1C)C2
GI50 (DU-145): > 100 µM | GI50 (MDA-MB-231 [1]): > 100 µM

COc1cccc(CN2Cc3cc(OC)c(O)cc3NC2=O)c1
GI50 (DU-145): > 100 µM | GI50 (MDA-MB-231 [1]): > 100 µM

COc1cc2c(cc1OS(N)(=O)=O)NC(=O)N(Cc1cccc(OC)c1OC)C2
GI50 (DU-145): 0.8 µM | GI50 (MDA-MB-231 [1]): 0.4 µM | IC50 [4]: 8.6 µM | inhibition [2]: inactive

COc1cc2c(cc1OS(N)(=O)=O)NC(=O)N(Cc1ccccc1F)C2
GI50 (DU-145): 4.8 µM | GI50 (MDA-MB-231 [1]): 4.5 µM | inhibition [2]: 20 to 25%

COc1cc2c(cc1OS(N)(=O)=O)NC(=O)N(Cc1ccccc1C)C2
GI50 (DU-145): 60 µM | GI50 (MDA-MB-231 [1]): 7.4 µM | inhibition [2]: 20 to 25%

COc1ccc(OC)c(CN2Cc3cc(OC)c(O)cc3NC2=O)c1
GI50 (DU-145): 1.5 µM | GI50 (MDA-MB-231 [1]): 2.3 µM | inhibition [2]: inactive

COc1cc2c(cc1O)NC(=O)N(Cc1cccc(OC)c1OC)C2
GI50 (DU-145): 8.5 µM | GI50 (MDA-MB-231 [1]): 8.3 µM

CCc1cc2c(cc1OS(N)(=O)=O)CCN(Cc1cc(OC)c(OC)c(OC)c1)C2
inhibition [2]: Active

COc1cc2c(cc1OS(N)(=O)=O)NC(=O)N(Cc1cc(OC)c(OC)c(OC)c1)C2
GI50 (DU-145): 0.1 µM | GI50 (MDA-MB-231 [1]): 0.1 µM | IC50 [4]: 5.6 µM | inhibition [2]: inactive

COc1ccc(CN2Cc3cc(OC)c(O)cc3NC2=O)cc1
GI50 (DU-145): > 100 µM | GI50 (MDA-MB-231 [1]): > 100 µM

COc1cc(CN2CCc3cc(OS(N)(=O)=O)ccc3C2)cc(OC)c1OC
inhibition [2]: Active
